Test results published in ChEMBL document CHEMBL1938388, “Design, synthesis and biological evaluation of new naphtalene diimides bearing isothiocyanate functionality” (Eur J Med Chem, 2012).
Active and inactive are the calls of the source. The rule behind the calls is not given here.

What was measured:
Jurkat [1] = experiment: Cytotoxicity against human Jurkat T cells assessed as decrease in cell viability after 24 hrs by flow cytometric analysis; format: functional, cell-based
How it was run: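 Jurkat cultures kept in exponential growth (split every third day to 1 × 10^5 cells/ml) were treated for one cell cycle (24 h) at graded concentrations. Viability was read right after treatment by flow cytometry after 5 min propidium iodide-based stain at room temperature. IC50 was interpolated from the dose-response curve; ≥3 independent experiments, mean ± SEM.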

Jurkat [2] = experiment: Cytotoxicity against human Jurkat T cells assessed as necrotic cells at 0.1 to 16 uM after 72 hrs by flow cytometric analysis; format: functional, cell-based
How it was run: (§1)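 After 72 h exposure of Jurkat cells, 2 × 10^4 cells were stained with an Annexin V-PE/7-AAD cocktail for 20 min at room temperature in the dark. Necrotic cells were scored by flow cytometry.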

Jurkat [3] = experiment: Cytotoxicity against human Jurkat T cells assessed as necrotic cells at 1 uM after 72 hrs by flow cytometric analysis; format: functional; how it was run: as §1
Jurkat [4] = experiment: Ratio IC50 for sulforaphane to compound for human Jurkat T cells; format: functional
Jurkat [5] = experiment: Induction of apoptosis in human Jurkat T cells assessed as increase in phosphatidylserine level after 24 hrs by flow cytometric analysis; format: functional, cell-based
Jurkat [6] = experiment: Induction of apoptosis in human Jurkat T cells assessed as increase in phosphatidylserine level at 0.25 to 1.5 uM after 24 hrs by flow cytometric analysis; format: functional, cell-based
Jurkat [7] = experiment: Induction of apoptosis in human Jurkat T cells assessed as increase in necrotic cells at 1.5 uM after 24 hrs by 7-AA staining-based flow cytometric analysis; format: functional, cell-based
Jurkat [8] = experiment: Induction of apoptosis in human Jurkat T cells assessed as decrease in membrane potential at 0.5 uM after 24 hrs by JC-1 staining-based flow cytometric analysis; format: functional; parameters: scale not given: the % may be the effect or the level left
Jurkat [9] = experiment: Induction of apoptosis in human Jurkat T cells assessed as decrease in membrane potential at 0.75 uM after 24 hrs by JC-1 staining-based flow cytometric analysis; format: functional; parameters: scale not given: the % may be the effect or the level left
Jurkat [10] = experiment: Induction of apoptosis in human Jurkat T cells assessed as decrease in membrane potential at 2 uM after 24 hrs by JC-1 staining-based flow cytometric analysis; format: functional; parameters: scale not given: the % may be the effect or the level left
Jurkat [11] = experiment: Induction of apoptosis in human Jurkat T cells assessed as decrease in membrane potential after 24 hrs by JC-1 staining-based flow cytometric analysis; format: functional, cell-based
Jurkat [12] = experiment: Growth inhibition in human Jurkat T cells assessed as suppression into cell cycle progression at 1 uM after 24 hrs by flow cytometric analysis; format: functional; details: read-out: GI
How it was run: (§2)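 Jurkat cells were treated 24 h at graded concentrations, and cell growth inhibition was measured by flow cytometry. Mean ± SEM of at least three independent experiments.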

Jurkat [13] = experiment: Growth inhibition in human Jurkat T cells assessed as suppression into cell cycle progression at 1.5 uM after 24 hrs by flow cytometric analysis; format: functional; details: read-out: GI; how it was run: as §2
Jurkat [14] = experiment: Growth inhibition in human Jurkat T cells assessed as suppression into cell cycle progression at 3 uM after 24 hrs by flow cytometric analysis; format: functional; details: read-out: GI; how it was run: as §2
Jurkat [15] = experiment: Cell cycle arrest in human Jurkat T cells assessed as accumulation at G1 phase at 0.25 to 0.5 uM after 24 hrs by flow cytometric analysis (reference value: 58%); format: functional
How it was run: (§3)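 Jurkat cells exposed 24 h to a range of concentrations, fixed in ice-cold ethanol, stained with propidium iodide-containing cell cycle reagent for 30 min at room temperature in the dark; G1, S and G2/M fractions from flow cytometry. Mean ± SEM of four independent experiments.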

Jurkat [16] = experiment: Cell cycle arrest in human Jurkat T cells assessed as accumulation at S phase at 0.25 to 0.5 uM after 24 hrs by flow cytometric analysis; format: functional, cell-based; how it was run: as §3
Jurkat [17] = experiment: Cell cycle arrest in human Jurkat T cells assessed as accumulation at G2/M phase at 0.25 to 0.5 uM after 24 hrs by flow cytometric analysis; format: functional, cell-based; how it was run: as §3
Jurkat [18] = experiment: Induction of apoptosis in human Jurkat T cells assessed as decrease in membrane potential at 0.25 to 1 uM after 24 hrs by JC-1 staining-based flow cytometric analysis; format: functional, cell-based
Jurkat [19] = experiment: Induction of apoptosis in human Jurkat T cells assessed as caspase 8 activation after 24 hrs by FAM-LETD-FMK staining-based flow cytometric analysis
Jurkat [20] = experiment: Induction of apoptosis in human Jurkat T cells assessed as caspase 8 activation at 0.25 to 1 uM after 24 hrs by FAM-LETD-FMK staining-based flow cytometric analysis
Jurkat [21] = experiment: Induction of apoptosis in human Jurkat T cells assessed as increase in phosphatidylserine level at 0.5 to 4 uM after 24 hrs by flow cytometric analysis; format: functional, cell-based
Jurkat [22] = experiment: Induction of apoptosis in human Jurkat T cells assessed as increase in necrotic cells at 4 uM after 24 hrs by 7-AA staining-based flow cytometric analysis; format: functional, cell-based
Jurkat [23] = experiment: Induction of apoptosis in human Jurkat T cells assessed as decrease in membrane potential at 1 uM after 24 hrs by JC-1 staining-based flow cytometric analysis; format: functional; parameters: scale not given: the % may be the effect or the level left
Jurkat [24] = experiment: Growth inhibition in human Jurkat T cells assessed as suppression into cell cycle progression at 2 uM after 24 hrs by flow cytometric analysis; format: functional; how it was run: as §2
Jurkat [25] = experiment: Growth inhibition in human Jurkat T cells assessed as suppression into cell cycle progression at 4 uM after 24 hrs by flow cytometric analysis; format: functional; details: read-out: GI; how it was run: as §2
Jurkat [26] = experiment: Growth inhibition in human Jurkat T cells assessed as suppression into cell cycle progression at 8 uM after 24 hrs by flow cytometric analysis; format: functional; details: read-out: GI; how it was run: as §2
Jurkat [27] = experiment: Cell cycle arrest in human Jurkat T cells assessed as accumulation at G1 phase at 0.5 to 1 uM after 24 hrs by flow cytometric analysis (reference value: 63%); format: functional; how it was run: as §3
Jurkat [28] = experiment: Cell cycle arrest in human Jurkat T cells assessed as accumulation at S phase at 0.5 to 1 uM after 24 hrs by flow cytometric analysis (reference value: 20%); format: functional; how it was run: as §3
Jurkat [29] = experiment: Cell cycle arrest in human Jurkat T cells assessed as accumulation at G2/M phase at 0.5 to 1 uM after 24 hrs by flow cytometric analysis; format: functional, cell-based; how it was run: as §3
Jurkat [30] = experiment: Induction of apoptosis in human Jurkat T cells assessed as decrease in membrane potential at 0.5 to 2 uM after 24 hrs by JC-1 staining-based flow cytometric analysis; format: functional, cell-based
Jurkat [31] = experiment: Induction of apoptosis in human Jurkat T cells assessed as caspase 8 activation at 0.5 to 2 uM after 24 hrs by FAM-LETD-FMK staining-based flow cytometric analysis
Jurkat [32] = experiment: Induction of apoptosis in human Jurkat T cells assessed as increase in phosphatidylserine level at 2 uM after 24 hrs by flow cytometric analysis; format: functional, cell-based
How it was run: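 Jurkat T leukemia cells were exposed for 24 h. Aliquots of 2 × 10^4 cells were then stained with Guava Nexin Reagent, which contains Annexin V-PE for phosphatidylserine exposure and 7-AAD for membrane-permeable, necrotic cells. Staining ran 20 min at room temperature in the dark, followed by flow cytometry. Data are mean ± SEM of at least three independent experiments. Friedman test, Dunn's post test.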

Jurkat [33] = experiment: Induction of apoptosis in human Jurkat T cells assessed as increase in phosphatidylserine level at 0.25 to 1 uM after 24 hrs by flow cytometric analysis; format: functional, cell-based
Jurkat [34] = experiment: Induction of apoptosis in human Jurkat T cells assessed as increase in necrotic cells at 1 uM after 24 hrs by 7-AA staining-based flow cytometric analysis; format: functional, cell-based
Jurkat [35] = experiment: Growth inhibition in human Jurkat T cells assessed as suppression into cell cycle progression at 0.75 uM after 24 hrs by flow cytometric analysis; format: functional; details: read-out: GI; how it was run: as §2
Jurkat [36] = experiment: Cell cycle arrest in human Jurkat T cells assessed as accumulation at G1 phase at 0.25 to 0.5 uM after 24 hrs by flow cytometric analysis (reference value: 56%); format: functional; how it was run: as §3
Jurkat [37] = experiment: Cell cycle arrest in human Jurkat T cells assessed as accumulation at S phase at 0.25 to 0.5 uM after 24 hrs by flow cytometric analysis (reference value: 21%); format: functional; how it was run: as §3
Jurkat [38] = experiment: Cell cycle arrest in human Jurkat T cells assessed as accumulation at G2/M phase at 0.25 to 0.5 uM after 24 hrs by flow cytometric analysis (reference value: 29%); format: functional; how it was run: as §3
Jurkat [39] = experiment: Induction of apoptosis in human Jurkat T cells assessed as decrease in membrane potential at 0.25 to 0.75 uM after 24 hrs by JC-1 staining-based flow cytometric analysis; format: functional, cell-based
Jurkat [40] = experiment: Induction of apoptosis in human Jurkat T cells assessed as caspase 8 activation at 0.25 to 0.75 uM after 24 hrs by FAM-LETD-FMK staining-based flow cytometric analysis
Jurkat [41] = experiment: Induction of apoptosis in human Jurkat T cells assessed as increase in apoptotic cells at 0.75 uM after 24 hrs by 7-AA staining-based flow cytometric analysis relative to sulforaphane

SMILES | Activity (Jurkat [1]) | IC50 (Jurkat [1]) | Activity (Jurkat [2]) | Activity (Jurkat [3]) | Ratio IC50 (Jurkat [4]) | Activity (Jurkat [5]) | Activity (Jurkat [8]) | Activity (Jurkat [9]) | Activity (Jurkat [10]) | Activity (Jurkat [11]) | inhibition of growth at 1 µM (Jurkat [12]) | Activity (Jurkat [19]) | also measured
O=C1c2ccc3c4c(ccc(c24)C(=O)N1CCN=C=S)C(=O)N(CCN=C=S)C3=O | Dose-dependent effect | 890 nM | Active | 100% | 17 | Dose-dependent effect | 50.6% | 100% | 100% | Dose-dependent effect | 40% | Dose-dependent effect | Activity (Jurkat [6]): Active; Activity (Jurkat [7]): Active; inhibition of growth at 1.5 µM (Jurkat [13]): 58%; inhibition of growth at 3 µM (Jurkat [14]): 94%; Activity (Jurkat [15]): 68%; Activity (Jurkat [16]): Active; Activity (Jurkat [17]): Active; Activity (Jurkat [18]): Active; Activity (Jurkat [20]): 66%
CN(C)CCN1C(=O)c2ccc3c4c(ccc(c24)C1=O)C(=O)N(CCN=C=S)C3=O | Dose-dependent effect | 1910 nM | Active | 100% | 8 | Dose-dependent effect | – | 100% | 100% | Dose-dependent effect | – | Dose-dependent effect | Activity (Jurkat [21]): Active; Activity (Jurkat [22]): Active; Activity (Jurkat [23]): 53%; inhibition of growth at 2 µM (Jurkat [24]; read-out: GI): 30%; inhibition of growth at 4 µM (Jurkat [25]): 40%; inhibition of growth at 8 µM (Jurkat [26]): 90%; Activity (Jurkat [27]): 68%; Activity (Jurkat [28]): 15%; Activity (Jurkat [29]): inactive; Activity (Jurkat [30]): Active; Activity (Jurkat [31]): 56%
CC[C@@]1(O)C(=O)OCc2c1cc1n(c2=O)Cc2cc3ccccc3nc2-1 | – | – | – | – | – | – | – | – | – | – | – | – | Activity (Jurkat [32]): Active
O=C1c2ccc3c4c(ccc(c24)C(=O)N1CCCN=C=S)C(=O)N(CCCN=C=S)C3=O | Dose-dependent effect | 430 nM | Active | 100% | 35 | Dose-dependent effect | 47.1% | 100% | 100% | Dose-dependent effect | 65% | Dose-dependent effect | Activity (Jurkat [33]): Active; Activity (Jurkat [34]): Active; inhibition of growth at 0.75 µM (Jurkat [35]): 30%; growth inhibition (GI) (Jurkat [24]): Active; Activity (Jurkat [36]): 68%; Activity (Jurkat [37]): 13%; Activity (Jurkat [38]): 22%; Activity (Jurkat [39]): Active; Activity (Jurkat [40]): 68%; fold change (FC) (Jurkat [41]): 40
C[S+]([O-])CCCCN=C=S (stereo unspecified) [SULFORAPHANE] | – | 15000 nM | – | – | – | – | – | – | – | – | – | – | –
